Source: ChEMBL document CHEMBL3272313, “3-Hydroxy-17-aralkylmorphinans as potential opiate receptor-site-directed alkylating agents” (J Med Chem, 1977)
Active and inactive are the calls of the source. The rule behind the calls is not given here.

Key:
Mus musculus [1] = test: Analgesic activity in sc dosed Swiss-Webster mouse after 30 mins; format: functional; conditions: 0.5 h
Mus musculus [2] = test: Analgesic activity in Swiss-Webster mouse assessed as time required for sustainance of activity at 100 mg/kg, sc; format: functional; conditions: route subcutaneous
Mus musculus [3] = test: Inhibition of morphine sulfate-induced analgesic activity in Swiss-Webster mouse at 100 mg/kg, sc after 2 hrs; format: functional, organism-based; parameters: dose 100 mg/kg
Method in brief: (§1)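 Male Swiss-Webster mice, 20–25 g. Challenge was 10 mg/kg morphine sulfate in 8–10 mice, read by the modified D'Amour–Smith test. Where block was seen, morphine ED50 (95% limits) was found by Litchfield–Wilcoxon.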

Mus musculus [4] = test: Inhibition of morphine sulfate-induced analgesic activity in Swiss-Webster mouse at 100 mg/kg, sc after 1 hr; format: functional, organism-based; parameters: dose 100 mg/kg; method in brief: as §1
Mus musculus [5] = test: Inhibition of morphine sulfate-induced analgesic activity in Swiss-Webster mouse at 80 mg/kg, sc after 1 hr; format: functional, organism-based; parameters: dose 80 mg/kg; method in brief: as §1
Mus musculus [6] = test: Analgesic activity in Swiss-Webster mouse assessed as time required for sustainance of activity at 80 mg/kg, sc; format: functional; conditions: route subcutaneous
Mus musculus [7] = species on record: Mus musculus; test: Narcotic agonist activity in morphine-dependent mouse assessed as suppression of abstinence; format: functional, organism-based
Method in brief: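 Single-dose suppression test in morphine-dependent mice after withdrawal (method of Takemori et al.); compound given sc.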

Mus musculus [8] = test: Analgesic activity in sc dosed Swiss-Webster mouse time of peak effect; format: functional
Mus musculus [9] = test: Analgesic activity in Swiss-Webster mouse assessed as time required for sustainance of activity at 15 mg/kg, sc; format: functional; conditions: route subcutaneous
[10] = target: T1, Opioid receptors; mu/kappa/delta (Homo sapiens, UniProt P41145+P41143+P35372); test: Ratio of IC50 for opiate receptor (unknown origin) after 10 mins in presence of NaCl to IC50 for opiate receptor (unknown origin) after 10 mins
T1 sequence (P35372 whole entry, looked up): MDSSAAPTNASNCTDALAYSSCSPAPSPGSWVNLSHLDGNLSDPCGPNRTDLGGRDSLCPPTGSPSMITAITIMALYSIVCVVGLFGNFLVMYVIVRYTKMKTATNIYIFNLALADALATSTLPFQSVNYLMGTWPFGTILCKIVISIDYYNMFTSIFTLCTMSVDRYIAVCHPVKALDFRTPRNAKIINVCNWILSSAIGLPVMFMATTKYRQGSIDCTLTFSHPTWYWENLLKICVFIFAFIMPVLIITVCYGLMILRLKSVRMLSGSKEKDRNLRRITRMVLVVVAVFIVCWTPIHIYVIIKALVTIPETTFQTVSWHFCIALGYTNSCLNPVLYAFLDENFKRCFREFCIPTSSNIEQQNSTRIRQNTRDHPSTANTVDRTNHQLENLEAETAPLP
T1 sequence (P41143 whole entry, looked up): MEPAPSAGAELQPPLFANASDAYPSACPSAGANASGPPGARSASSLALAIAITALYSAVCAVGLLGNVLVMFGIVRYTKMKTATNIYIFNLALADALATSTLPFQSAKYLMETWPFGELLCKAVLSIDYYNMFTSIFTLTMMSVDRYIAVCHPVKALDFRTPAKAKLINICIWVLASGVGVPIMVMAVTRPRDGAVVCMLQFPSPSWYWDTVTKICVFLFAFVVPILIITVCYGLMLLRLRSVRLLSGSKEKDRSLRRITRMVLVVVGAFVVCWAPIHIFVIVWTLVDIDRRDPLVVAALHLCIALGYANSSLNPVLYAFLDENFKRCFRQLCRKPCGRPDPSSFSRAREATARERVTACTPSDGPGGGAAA
T1 sequence (P41145 whole entry, looked up): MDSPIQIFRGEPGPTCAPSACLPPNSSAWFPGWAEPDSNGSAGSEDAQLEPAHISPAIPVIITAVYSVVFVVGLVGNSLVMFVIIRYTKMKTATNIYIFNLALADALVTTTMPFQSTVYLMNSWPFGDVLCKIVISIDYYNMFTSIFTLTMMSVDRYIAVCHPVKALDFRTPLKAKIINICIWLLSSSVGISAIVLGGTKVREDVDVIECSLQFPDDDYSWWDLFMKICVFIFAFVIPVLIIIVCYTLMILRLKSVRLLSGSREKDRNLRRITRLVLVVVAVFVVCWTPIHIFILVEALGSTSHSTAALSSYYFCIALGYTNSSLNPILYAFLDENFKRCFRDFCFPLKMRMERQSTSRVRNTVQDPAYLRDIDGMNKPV
Method in brief: (§2)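 [3H]naloxone 1.5×10^-9 M bound to a brain homogenate (Pert–Snyder method as modified by Pasternak, with a preincubation step), 10 min incubation. Run with and without 100 mM NaCl. Stereospecific binding was defined with 1×10^-6 M levallorphan. IC50 is the concentration giving 50% inhibition of stereospecific binding, and the ratio is IC50 with NaCl over IC50 without.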

Mus musculus [11] = test: Ratio of morphine ED50 to compound ED50 for sc dosed Swiss-Webster mouse; format: functional
[12] = target: T1, Opioid receptors; mu/kappa/delta; test: Displacement of [3H]naloxone from opiate receptor (unknown origin) after 10 mins
Mus musculus [13] = test: Analgesic activity in Swiss-Webster mouse at 2 mg/kg, sc in presence of naloxone; format: functional, organism-based; parameters: dose 2 mg/kg
Method in brief: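 Mice were pretreated with naloxone, then given blocker 2 mg/kg sc. After 2 h, when the naloxone effect had ended, morphine analgesia was tested in the same animals (modified D'Amour–Smith). Counts are responders per 10 mice.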

[14] = target: T1, Opioid receptors; mu/kappa/delta; test: Displacement of [3H]naloxone from opiate receptor (unknown origin) after 10 mins in presence of NaCl; method in brief: as §2
Mus musculus [15] = test: Analgesic activity in Swiss-Webster mouse assessed as time required for sustainance of activity at 2 mg/kg, sc; format: functional; conditions: route subcutaneous
Mus musculus [16] = test: Inhibition of morphine sulfate-induced analgesic activity in Swiss-Webster mouse at 2 to 32 mg/kg, sc after 2 to 4 hrs; format: functional, organism-based
Method in brief: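 Male Swiss-Webster mice received the maleimide blocker sc at 2, 8 or 32 mg/kg (40% propylene glycol). Morphine sulfate dose-response was run after reaction time returned to control (2, 3 or 4 h). Morphine ED50 and 95% limits were taken by Litchfield–Wilcoxon, and curve slopes were compared.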

Mus musculus [17] = test: Inhibition of morphine sulfate-induced analgesic activity in Swiss-Webster mouse at 50 mg/kg, sc after 2 hrs; format: functional, organism-based; parameters: dose 50 mg/kg; method in brief: as §1
Mus musculus [18] = test: Analgesic activity in Swiss-Webster mouse assessed as time required for sustainance of activity at 50 mg/kg, sc; format: functional; conditions: route subcutaneous
Mus musculus [19] = test: Analgesic activity in Swiss-Webster mouse assessed as time required for sustainance of activity at 2.7 mg/kg, sc; format: functional; conditions: route subcutaneous
Mus musculus [20] = test: Analgesic activity in Swiss-Webster mouse assessed as time required for sustainance of activity at 40 mg/kg, sc; format: functional; conditions: route subcutaneous
Mus musculus [21] = test: Inhibition of morphine sulfate-induced analgesic activity in Swiss-Webster mouse at 40 mg/kg, sc after 3 hrs; format: functional, organism-based; parameters: dose 40 mg/kg; method in brief: as §1
Mus musculus [22] = test: Analgesic activity in Swiss-Webster mouse assessed as time required for sustainance of activity at 2.6 mg/kg, sc; format: functional; conditions: route subcutaneous
Mus musculus [23] = test: Inhibition of morphine sulfate-induced analgesic activity in Swiss-Webster mouse at 2.6 mg/kg, sc after 2.5 hrs; format: functional, organism-based; parameters: dose 2.6 mg/kg; method in brief: as §1

| Structure (SMILES) | ED50 (Mus musculus [1]) [mg/kg] | Time (Mus musculus [2]) [h] | Time (Mus musculus [8]) [min] | also measured |
| --- | --- | --- | --- | --- |
| CC(=O)Oc1ccc2c(c1)[C@@]13CCCC[C@H]1[C@@H](C2)N(CCCc1cccc(N2C(=O)C=CC2=O)c1)CC3 | > 100 | 2 | – | inhibition (Mus musculus [3]): Active |
| CCOC(=O)CCC(=O)Nc1ccccc1CCCN1CC[C@]23CCCC[C@H]2[C@H]1Cc1ccc(O)cc13 | > 100 | 2 | – | inhibition (Mus musculus [3]): Active |
| O=C(CBr)Nc1ccc(CCCN2CC[C@]34CCCC[C@H]3[C@H]2Cc2ccc(O)cc24)cc1 | > 100 | 1 | – | inhibition (Mus musculus [4]): Active |
| O=C1C=CC(=O)N1c1ccccc1CCN1CC[C@]23CCCC[C@H]2[C@H]1Cc1ccc(O)cc13 | > 100 | – | – | inhibition (Mus musculus [5]): Active; Time (Mus musculus [6]): 1 h |
| O=C(CBr)Nc1ccccc1CCCN1CC[C@]23CCCC[C@H]2[C@H]1Cc1ccc(O)cc13 | > 100 | 1 | – | inhibition (Mus musculus [4]): Active |
| O=C(CBr)Nc1cccc(CCCN2CC[C@]34CCCC[C@H]3[C@H]2Cc2ccc(O)cc24)c1 | > 100 | 1 | – | inhibition (Mus musculus [4]): Active |
| CCOC(=O)/C=C\C(=O)Nc1cccc(CCN2CC[C@]34CCCC[C@H]3[C@H]2Cc2ccc(O)cc24)c1 | 2.3 | – | 60 | inhibition (Mus musculus [7]): Active; Time (Mus musculus [9]): 3 h |
| CCOC(=O)/C=C\C(=O)Nc1ccccc1CCCN1CC[C@]23CCCC[C@H]2[C@H]1Cc1ccc(O)cc13 | > 100 | 2 | – | inhibition (Mus musculus [3]): Active |
| O=C1C=CC(=O)N1c1ccc(CCN2CC[C@]34CCCC[C@H]3[C@H]2Cc2ccc(O)cc24)cc1 | 1.1 | – | 30 | Ratio IC50 [10]: > 10; Ratio ED50 (Mus musculus [11]): 4; IC50 [12]: 5.3 nM; Activity (Mus musculus [13]): inactive; IC50 [14]: 5.7 ×10⁻⁸ M; inhibition (Mus musculus [7]): Active; Time (Mus musculus [15]): 2 h; inhibition (Mus musculus [16]): Active |
| CCOC(=O)CCC(=O)Nc1ccc(CCCN2CC[C@]34CCCC[C@H]3[C@H]2Cc2ccc(O)cc24)cc1 | 78.2 | 2 | 30 | inhibition (Mus musculus [3]): Active |
| O=C1C=CC(=O)N1c1cccc(CCCN2CC[C@]34CCCC[C@H]3[C@H]2Cc2ccc(O)cc24)c1 | > 50 | – | – | inhibition (Mus musculus [17]): Active; Time (Mus musculus [18]): 2 h |
| CN1CC[C@]23c4c5ccc(O)c4O[C@H]2[C@@H](O)C=C[C@H]3[C@H]1C5.CN1CC[C@]23c4c5ccc(O)c4O[C@H]2[C@@H](O)C=C[C@H]3[C@H]1C5.O=S(=O)(O)O | 4.9 | – | 30 | – |
| CCOC(=O)CCC(=O)Nc1ccc(CCN2CC[C@]34CCCC[C@H]3[C@H]2Cc2ccc(O)cc24)cc1 | 0.71 | – | 60 | Ratio ED50 (Mus musculus [11]): 4; inhibition (Mus musculus [7]): Active; Time (Mus musculus [19]): 4 h |
| CCOC(=O)CCC(=O)Nc1cccc(CCN2CC[C@]34CCCC[C@H]3[C@H]2Cc2ccc(O)cc24)c1 | 6 | – | 60 | Time (Mus musculus [20]): 3 h; inhibition (Mus musculus [21]): Active |
| CCOC(=O)/C=C/C(=O)Nc1ccc(CCN2CC[C@]34CCCC[C@H]3[C@H]2Cc2ccc(O)cc24)cc1 | 1.2 | – | 60 | Ratio ED50 (Mus musculus [11]): 4; Time (Mus musculus [22]): 2.5 h; inhibition (Mus musculus [23]): Active |
